Measurements: ChEMBL document CHEMBL2177096, “Sulfonyl fluoride inhibitors of fatty acid amide hydrolase” (J Med Chem, 2012)

Experiments:
Cannabinoid receptor 1 = Cannabinoid receptor 1 (Rattus norvegicus, UniProt P20272); experiment: Displacement of [3H]CP-55,940 from CB1 receptor in rat brain homogenates; assay type: tissue-based
How it was run: (§1)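 Membranes from rat brain (CB1) or from HEK293 cells overexpressing mouse CB2 were used, with [3H]CP-55,940 as radioligand. Data fitted by nonlinear regression. Ki values come from three independent experiments run in duplicate and are given as the mean of the three.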

Cannabinoid receptor 2 = Cannabinoid receptor 2 (Mus musculus, UniProt P47936); experiment: Displacement of [3H]CP-55,940 from mouse CB2 receptor expressed in HEK293 cells; assay type: cell-based; how it was run: as §1
[1] = Inhibition of rat FAAH deltaTM mutant expressed in Escherichia coli using AAMCA as substrate after 15 mins by medium throughput fluorescent assay
[2] = Inhibition of human FAAH deltaTM mutant expressed in Escherichia coli using AAMCA as substrate after 15 mins by medium throughput fluorescent assay
Rattus norvegicus = species on record: Rattus norvegicus; experiment: Irreversible inhibition of rat FAAH deltaTM mutant expressed in Escherichia coli assessed as recovery of enzyme activity using AAMCA as substrate at 40 times IC50 treated for 1 hr measured after 80 mins of rapid dilution by medium throughput fluorescent assay; design: scale not given: the % may be the effect or the level left
Monoglyceride lipase = biological target: T1, Monoglyceride lipase (Homo sapiens, UniProt Q99685); experiment: Inhibition of recombinant human hexahistidine-tagged MGL expressed in Escherichia coli using AHMMCE as substrate after 15 mins by medium throughput fluorescent assay
T1 sequence (Q99685 whole entry): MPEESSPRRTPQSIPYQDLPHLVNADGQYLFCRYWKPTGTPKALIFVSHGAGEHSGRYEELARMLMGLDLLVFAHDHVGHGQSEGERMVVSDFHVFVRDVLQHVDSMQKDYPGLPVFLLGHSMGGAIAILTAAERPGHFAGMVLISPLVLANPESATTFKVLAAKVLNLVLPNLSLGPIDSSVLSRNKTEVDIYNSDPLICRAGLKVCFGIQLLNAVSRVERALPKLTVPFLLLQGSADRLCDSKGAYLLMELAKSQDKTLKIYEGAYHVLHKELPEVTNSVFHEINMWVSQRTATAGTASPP

Cannabinoid receptor 2, sequence (P47936 whole entry): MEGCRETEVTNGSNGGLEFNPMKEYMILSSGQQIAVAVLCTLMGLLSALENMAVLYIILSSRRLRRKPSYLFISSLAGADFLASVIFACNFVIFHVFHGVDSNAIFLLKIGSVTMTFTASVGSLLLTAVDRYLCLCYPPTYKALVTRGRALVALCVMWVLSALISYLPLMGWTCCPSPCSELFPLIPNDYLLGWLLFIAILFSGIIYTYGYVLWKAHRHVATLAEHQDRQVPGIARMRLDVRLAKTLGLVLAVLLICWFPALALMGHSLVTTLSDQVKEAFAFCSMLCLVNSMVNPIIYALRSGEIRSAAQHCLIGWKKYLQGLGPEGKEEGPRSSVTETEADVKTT
Cannabinoid receptor 1, sequence (P20272 whole entry): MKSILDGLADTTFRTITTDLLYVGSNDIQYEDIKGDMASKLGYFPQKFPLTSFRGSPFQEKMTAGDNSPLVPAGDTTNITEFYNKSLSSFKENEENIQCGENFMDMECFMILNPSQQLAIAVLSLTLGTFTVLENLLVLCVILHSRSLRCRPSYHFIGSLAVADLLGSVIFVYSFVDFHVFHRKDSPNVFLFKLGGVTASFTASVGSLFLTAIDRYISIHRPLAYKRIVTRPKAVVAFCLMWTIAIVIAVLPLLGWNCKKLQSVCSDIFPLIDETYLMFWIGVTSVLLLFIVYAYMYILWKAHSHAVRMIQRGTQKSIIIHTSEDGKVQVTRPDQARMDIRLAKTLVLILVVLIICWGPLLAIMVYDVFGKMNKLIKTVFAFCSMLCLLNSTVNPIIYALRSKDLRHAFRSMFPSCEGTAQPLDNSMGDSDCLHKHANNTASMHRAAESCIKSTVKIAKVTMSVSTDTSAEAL

Row | SMILES | Ki (Cannabinoid receptor 1) | Ki (Cannabinoid receptor 2) | IC50 [1] | other results
1 | O=S(=O)(F)CCCCCc1ccc(OCc2ccccc2)cc1 | 118 nM | 194 nM | 1.5 nM | 
2 | O=S(=O)(F)CCCCCCCc1cccc(O)c1 |  |  | 2.5 nM | 
3 | O=S(=O)(F)CCCCCCCc1cccc(OCc2ccccc2)c1 | 335 nM | 99 nM |  | 
4 | O=S(=O)(F)CCCCCCCc1ccccc1OCc1ccccc1 |  |  | 4.3 nM | 
5 | O=S(=O)(F)CCCCc1ccccc1 |  |  | 88.2 nM | 
6 | O=S(=O)(F)CCCCCc1ccc(O)cc1 | 192 nM | 577 nM | 2.8 nM | IC50 [2]: 5.1 nM; Activity (Rattus norvegicus): 8%
7 | O=S(=O)(F)CCCCCCCc1ccccc1O |  |  | 1.2 nM | 
8 | COS(=O)(=O)CCCCCCCc1ccc(OCc2ccccc2)cc1 |  |  | 269 nM | IC50 (Monoglyceride lipase): > 5000 nM
9 | O=S(=O)(F)CCCCCCCc1ccccc1 |  |  | 37 nM | 
10 | O=S(=O)(F)CCCc1ccccc1 |  |  | 205 nM | 
11 | O=S(=O)(F)CCCCCCc1ccccc1 |  |  | 37.7 nM | 
12 | O=S(=O)(F)CCCCCc1ccccc1 |  |  | 50.4 nM | 
13 | O=S(=O)(F)CCCCOc1ccc(OCc2ccccc2)cc1 | 104 nM | 203 nM | 1.2 nM | 
14 | O=S(=O)(F)CCCCCCCCc1ccccc1 |  |  | 176 nM | 
15 | O=S(=O)(F)CCCCCCCc1ccc(O)cc1 | 163 nM | 698 nM |  | 
